Reference: ChEMBL document CHEMBL3286388, “Discovery of potent anticancer agent HJC0416, an orally bioavailable small molecule inhibitor of signal transducer and activator of transcription 3 (STAT3)” (Eur J Med Chem, 2014)
Activity calls are given as the source filed them. The rule behind the calls is not given here.

System: MCF7
Experiment: Antiproliferative activity against ER-positive human MCF7 cells assessed as inhibition of cell proliferation after 72 hrs by MTS assay
Format: functional, cell-based
Settings: MCF7, 72 h
Outline: (§1)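 Cells seeded at 2 × 10^3 per well, exposed to DMSO or 0.01–100 µM (0.01, 0.1, 1, 5, 10, 100) for 72 h. MTS added, OD 550 nm read after 1 h at 37 °C. Quadruplicate wells for each concentration; IC50 reported.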

Row | SMILES | IC50 [µM]
1 | O=C(Nc1ccc2c(c1)S(=O)(=O)C=C2)c1cc(Cl)ccc1OCCN1CCOCC1 | 0.49
2 | CN(C)CCOc1ccc(Cl)cc1C(=O)Nc1ccc2c(c1)S(=O)(=O)C=C2 | 3.5
3 | NCCOc1ccc(Cl)cc1C(=O)Nc1ccc2c(c1)S(=O)(=O)C=C2 | 3.47
4 | COC1CS(=O)(=O)c2cc(NC(=O)c3cc(Cl)ccc3O)ccc21 (configuration not stated) | 6.07
5 | NCCCOc1ccc(Cl)cc1C(=O)Nc1ccc2c(c1)S(=O)(=O)C=C2 | 1.76
6 | O=C(Nc1ccc2c(c1)S(=O)(=O)C=C2)c1cc(Cl)ccc1OCCBr | > 10
7 | CN1CCC(Oc2ccc(Cl)cc2C(=O)Nc2ccc3c(c2)S(=O)(=O)C=C3)CC1 | 3.53
8 | CN1CCN(CCOc2ccc(Cl)cc2C(=O)Nc2ccc3c(c2)S(=O)(=O)C=C3)CC1 | 4.08
9 | O=C(Nc1ccc2c(c1)S(=O)(=O)C=C2)c1cc(Cl)ccc1OCCF | 4
10 | O=C(Nc1ccc2c(c1)S(=O)(=O)C=C2)c1cc(Cl)ccc1OCCN1CCCCC1 | 3.74
11 | CNCCOc1ccc(Cl)cc1C(=O)Nc1ccc2c(c1)S(=O)(=O)C=C2 | 3.15
12 | O=C(Nc1ccc2c(c1)S(=O)(=O)C=C2)c1cc(Cl)ccc1OC1CCNCC1 | 4.21
13 | O=[N+]([O-])c1ccc2c(c1)S(=O)(=O)C=C2 | 3.6
14 | O=C(Nc1ccc2c(c1)S(=O)(=O)C=C2)c1cc(Cl)ccc1OCCN1CCNCC1 | 2.56

System: MDA-MB-231
Experiment: Antiproliferative activity against ER-negative and triple-negative human MDA-MB-231 cells assessed as inhibition of cell proliferation after 72 hrs by MTS assay
Format: functional, cell-based
Settings: MDA-MB-231, 72 h
Outline: as §1

Row | SMILES | IC50 [µM]
15 | O=C(Nc1ccc2c(c1)S(=O)(=O)C=C2)c1cc(Cl)ccc1OCCN1CCOCC1 | 5.43
16 | CN(C)CCOc1ccc(Cl)cc1C(=O)Nc1ccc2c(c1)S(=O)(=O)C=C2 | 2.69
17 | NCCOc1ccc(Cl)cc1C(=O)Nc1ccc2c(c1)S(=O)(=O)C=C2 | 3.12
18 | COC1CS(=O)(=O)c2cc(NC(=O)c3cc(Cl)ccc3O)ccc21 (configuration not stated) | 7.05
19 | NCCCOc1ccc(Cl)cc1C(=O)Nc1ccc2c(c1)S(=O)(=O)C=C2 | 1.97
20 | O=C(Nc1ccc2c(c1)S(=O)(=O)C=C2)c1cc(Cl)ccc1OCCBr | > 10
21 | CN1CCC(Oc2ccc(Cl)cc2C(=O)Nc2ccc3c(c2)S(=O)(=O)C=C3)CC1 | 2.68
22 | CN1CCN(CCOc2ccc(Cl)cc2C(=O)Nc2ccc3c(c2)S(=O)(=O)C=C3)CC1 | 2.86
23 | O=C(Nc1ccc2c(c1)S(=O)(=O)C=C2)c1cc(Cl)ccc1OCCF | 4.42
24 | O=C(Nc1ccc2c(c1)S(=O)(=O)C=C2)c1cc(Cl)ccc1OCCN1CCCCC1 | 2.51
25 | CNCCOc1ccc(Cl)cc1C(=O)Nc1ccc2c(c1)S(=O)(=O)C=C2 | 3.12
26 | O=C(Nc1ccc2c(c1)S(=O)(=O)C=C2)c1cc(Cl)ccc1OC1CCNCC1 | 2.85
27 | O=[N+]([O-])c1ccc2c(c1)S(=O)(=O)C=C2 | 2.89
28 | O=C(Nc1ccc2c(c1)S(=O)(=O)C=C2)c1cc(Cl)ccc1OCCN1CCNCC1 | 3.29

System: ASPC1
Experiment: Antiproliferative activity against human AsPC1 cells assessed as inhibition of cell proliferation after 72 hrs by MTS assay
Format: functional, cell-based
Settings: ASPC1, 72 h
Outline: as §1

Row | SMILES | IC50 [µM]
29 | O=C(Nc1ccc2c(c1)S(=O)(=O)C=C2)c1cc(Cl)ccc1OCCN1CCOCC1 | 1.37
30 | CN(C)CCOc1ccc(Cl)cc1C(=O)Nc1ccc2c(c1)S(=O)(=O)C=C2 | 1.14
31 | NCCOc1ccc(Cl)cc1C(=O)Nc1ccc2c(c1)S(=O)(=O)C=C2 | 1.05
32 | COC1CS(=O)(=O)c2cc(NC(=O)c3cc(Cl)ccc3O)ccc21 (configuration not stated) | 8.46
33 | NCCCOc1ccc(Cl)cc1C(=O)Nc1ccc2c(c1)S(=O)(=O)C=C2 | 0.04
34 | CN1CCC(Oc2ccc(Cl)cc2C(=O)Nc2ccc3c(c2)S(=O)(=O)C=C3)CC1 | 1.04
35 | CN1CCN(CCOc2ccc(Cl)cc2C(=O)Nc2ccc3c(c2)S(=O)(=O)C=C3)CC1 | 1.07
36 | O=C(Nc1ccc2c(c1)S(=O)(=O)C=C2)c1cc(Cl)ccc1OCCF | 1.37
37 | O=C(Nc1ccc2c(c1)S(=O)(=O)C=C2)c1cc(Cl)ccc1OCCN1CCCCC1 | 1.42
38 | CNCCOc1ccc(Cl)cc1C(=O)Nc1ccc2c(c1)S(=O)(=O)C=C2 | 2.05
39 | O=C(Nc1ccc2c(c1)S(=O)(=O)C=C2)c1cc(Cl)ccc1OC1CCNCC1 | 1.6
40 | O=[N+]([O-])c1ccc2c(c1)S(=O)(=O)C=C2 | 1.32
41 | O=C(Nc1ccc2c(c1)S(=O)(=O)C=C2)c1cc(Cl)ccc1OCCN1CCNCC1 | 1.02

System: not listed separately
Experiment: Antiproliferative activity against human PANC1 cells assessed as inhibition of cell proliferation after 72 hrs by MTS assay
Format: functional, cell-based
Settings: PANC-1, 72 h
Outline: as §1

Row | SMILES | IC50 [µM]
42 | O=C(Nc1ccc2c(c1)S(=O)(=O)C=C2)c1cc(Cl)ccc1OCCN1CCOCC1 | 6.95
43 | CN(C)CCOc1ccc(Cl)cc1C(=O)Nc1ccc2c(c1)S(=O)(=O)C=C2 | 3.38
44 | NCCOc1ccc(Cl)cc1C(=O)Nc1ccc2c(c1)S(=O)(=O)C=C2 | 2.25
45 | COC1CS(=O)(=O)c2cc(NC(=O)c3cc(Cl)ccc3O)ccc21 (configuration not stated) | 8.39
46 | NCCCOc1ccc(Cl)cc1C(=O)Nc1ccc2c(c1)S(=O)(=O)C=C2 | 1.88
47 | CN1CCC(Oc2ccc(Cl)cc2C(=O)Nc2ccc3c(c2)S(=O)(=O)C=C3)CC1 | 1.36
48 | CN1CCN(CCOc2ccc(Cl)cc2C(=O)Nc2ccc3c(c2)S(=O)(=O)C=C3)CC1 | 3.01
49 | O=C(Nc1ccc2c(c1)S(=O)(=O)C=C2)c1cc(Cl)ccc1OCCF | 9.53
50 | O=C(Nc1ccc2c(c1)S(=O)(=O)C=C2)c1cc(Cl)ccc1OCCN1CCCCC1 | 1.81
51 | CNCCOc1ccc(Cl)cc1C(=O)Nc1ccc2c(c1)S(=O)(=O)C=C2 | 3.09
52 | O=C(Nc1ccc2c(c1)S(=O)(=O)C=C2)c1cc(Cl)ccc1OC1CCNCC1 | 4.09
53 | O=[N+]([O-])c1ccc2c(c1)S(=O)(=O)C=C2 | 3.77
54 | O=C(Nc1ccc2c(c1)S(=O)(=O)C=C2)c1cc(Cl)ccc1OCCN1CCNCC1 | 3.69

System: MDA-MB-231
Experiment: Anticancer activity against human MDA-MB-231 cells assessed as cell growth inhibition, apoptosis and cellular morphological changes at 1 to 10 uM after 48 hrs by light microscopy
Format: functional, cell-based
Settings: not given
Outline: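 Exponentially growing MDA-MB-231 cells incubated with compound for 48 h; growth, apoptosis and morphology judged under light microscopy.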

Row | SMILES | Activity
55 | NCCCOc1ccc(Cl)cc1C(=O)Nc1ccc2c(c1)S(=O)(=O)C=C2 | Active
56 | O=[N+]([O-])c1ccc2c(c1)S(=O)(=O)C=C2 | Active

System: MDA-MB-231
Experiment: Inhibition of STAT3 promoter activity in human MDA-MB-231 cells at 5 uM after 24 hrs by dual luciferase reporter assay
Format: functional
Settings: MDA-MB-231, 24 h
Outline: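 MDA-MB-231 cells pretreated at 5 µM for 24 h, replated in RPMI-1640 with 10% FBS, and transfected 4 h later with pSTAT3-Luc plus renilla control (95:5, 0.5 µg DNA per well). Treated again for 24 h starting 5 h after transfection. RLU = firefly/renilla luciferase relative to DMSO control. Triplicate wells, at least 3 independent experiments.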

Row | SMILES | inhibition at 5 µM [%]
57 | NCCCOc1ccc(Cl)cc1C(=O)Nc1ccc2c(c1)S(=O)(=O)C=C2 | 51
58 | O=[N+]([O-])c1ccc2c(c1)S(=O)(=O)C=C2 | 39

System: MDA-MB-231
Experiment: Decrease in STAT3 protein expression in human MDA-MB-231 cells at 1 to 10 uM after 12 hrs by western blot analysis
Format: functional, cell-based
Settings: not given
Outline: (§2)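 MDA-MB-231 cells treated for 12 h. Lysates (40 µg protein, BCA) run on 10% SDS-PAGE and transferred to nitrocellulose. Blocked in 5% milk/1% Tween 20 in TBS, probed for pSTAT3 Y705, STAT3, active caspase-3, cyclin D1 and β-actin, ECL detection.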

Row | SMILES | inhibition
59 | NCCCOc1ccc(Cl)cc1C(=O)Nc1ccc2c(c1)S(=O)(=O)C=C2 | Active
60 | O=[N+]([O-])c1ccc2c(c1)S(=O)(=O)C=C2 | Active

Biological target: Signal transducer and activator of transcription 3 (Homo sapiens) (UniProt P40763)
Sequence (P40763 whole entry): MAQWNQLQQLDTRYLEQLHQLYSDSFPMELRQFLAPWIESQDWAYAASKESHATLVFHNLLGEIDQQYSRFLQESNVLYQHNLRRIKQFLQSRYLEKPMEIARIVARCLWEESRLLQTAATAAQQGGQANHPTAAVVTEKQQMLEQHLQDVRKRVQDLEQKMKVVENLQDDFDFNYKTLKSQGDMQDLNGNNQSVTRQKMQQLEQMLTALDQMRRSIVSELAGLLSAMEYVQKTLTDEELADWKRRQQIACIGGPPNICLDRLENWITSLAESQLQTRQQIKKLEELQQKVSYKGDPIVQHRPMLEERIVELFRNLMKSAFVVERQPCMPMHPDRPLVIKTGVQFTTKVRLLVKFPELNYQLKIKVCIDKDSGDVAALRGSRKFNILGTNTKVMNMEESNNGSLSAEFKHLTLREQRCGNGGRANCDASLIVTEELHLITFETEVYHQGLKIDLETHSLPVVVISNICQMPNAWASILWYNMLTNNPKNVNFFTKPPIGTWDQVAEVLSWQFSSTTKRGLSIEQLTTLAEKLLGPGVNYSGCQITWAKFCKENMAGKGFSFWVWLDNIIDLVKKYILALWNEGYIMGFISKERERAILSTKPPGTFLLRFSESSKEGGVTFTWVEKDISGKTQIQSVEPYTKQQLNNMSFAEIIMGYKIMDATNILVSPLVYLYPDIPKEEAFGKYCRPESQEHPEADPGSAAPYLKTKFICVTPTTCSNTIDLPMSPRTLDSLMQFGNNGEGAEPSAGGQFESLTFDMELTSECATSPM
Experiment: Inhibition of STAT3 phosphorylation at Tyr705 in human MDA-MB-231 cells at 1 to 10 uM after 12 hrs by western blot analysis
Format: cell-based
Settings: not given
Outline: as §2

Row | SMILES | inhibition
61 | NCCCOc1ccc(Cl)cc1C(=O)Nc1ccc2c(c1)S(=O)(=O)C=C2 | Active
62 | O=[N+]([O-])c1ccc2c(c1)S(=O)(=O)C=C2 | Active

System: MDA-MB-231
Experiment: Induction of apoptosis in human MDA-MB-231 cells assessed as cleaved caspase-3 level at 1 to 10 uM after 12 hrs by western blot analysis
Format: functional, cell-based
Settings: not given
Outline: as §2

Row | SMILES | Activity
63 | NCCCOc1ccc(Cl)cc1C(=O)Nc1ccc2c(c1)S(=O)(=O)C=C2 | Active

System: MDA-MB-231
Experiment: Downregulation of cyclin D1 protein expression in human MDA-MB-231 cells at 1 to 10 uM after 12 hrs by western blot analysis
Format: functional, cell-based
Settings: not given
Outline: as §2

Row | SMILES | inhibition
64 | NCCCOc1ccc(Cl)cc1C(=O)Nc1ccc2c(c1)S(=O)(=O)C=C2 | Active

System: MDA-MB-231
Experiment: Antitumor activity against triple-negative human MDA-MB-231 cells xenografted in nude mouse assessed as decrease in tumor volume at 10 mg/kg, ip administered daily
Format: functional
Settings: MDA-MB-231, ip, route intraperitoneal
Outline: (§3)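 Female nude mice, 6 weeks old, received 2.5 × 10^6 MDA-MB-231 cells in PBS into the 3rd mammary fat pad and were randomized (5–10 per group). Dosing began at 150 mm³ tumors for ip daily 10 mg/kg, or 110 mm³ for oral gavage 100 mg/kg five days per week. Vehicle was 50% DMSO/50% PEG. Body weight and tumor volume (0.5·L·W²) measured daily.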

Row | SMILES | inhibition in vivo at 10 mg/kg [%]
65 | NCCCOc1ccc(Cl)cc1C(=O)Nc1ccc2c(c1)S(=O)(=O)C=C2 | 67

System: MDA-MB-231
Experiment: Antitumor activity against triple-negative human MDA-MB-231 cells xenografted in nude mouse assessed as decrease in tumor volume at 100 mg/kg, po administered via gavage for five days per week
Format: functional
Settings: MDA-MB-231, 120 h
Outline: as §3

Row | SMILES | inhibition in vivo at 100 mg/kg [%]
66 | NCCCOc1ccc(Cl)cc1C(=O)Nc1ccc2c(c1)S(=O)(=O)C=C2 | 46

System: Mus musculus
Experiment: Toxicity in nude mouse xenografted with triple-negative human MDA-MB-231 cells assessed as body weight loss at 100 mg/kg, po administered via gavage for five days per week
Format: organism-based
Set-up: dose 100 mg/kg, route oral
Settings: in vivo
Outline: as §3

Row | SMILES | Activity
67 | NCCCOc1ccc(Cl)cc1C(=O)Nc1ccc2c(c1)S(=O)(=O)C=C2 | Non-toxic
